Experimental data: ChEMBL document CHEMBL1156676, “Peptidyl 3-substituted 1-hydroxyureas as isosteric analogues of succinylhydroxamate MMP inhibitors” (Eur J Med Chem, 2008)
Where a SMILES comes first, the peptide text is derived from it. The star is where a group is joined. Cbz = O=C(OCc1ccccc1)*

How the values were obtained:
Matrilysin = target: T1, Matrilysin (Homo sapiens, UniProt P09237); experiment: Inhibition of human recombinant MMP7
T1 sequence (P09237 whole entry): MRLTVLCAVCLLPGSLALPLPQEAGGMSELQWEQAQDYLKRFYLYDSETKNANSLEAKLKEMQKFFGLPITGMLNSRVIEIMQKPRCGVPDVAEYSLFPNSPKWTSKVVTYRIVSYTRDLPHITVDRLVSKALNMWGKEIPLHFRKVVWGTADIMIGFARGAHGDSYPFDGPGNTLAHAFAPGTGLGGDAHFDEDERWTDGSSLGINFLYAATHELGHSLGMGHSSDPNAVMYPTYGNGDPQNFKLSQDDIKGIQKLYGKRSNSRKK
Method in brief: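 MMP-7 proenzyme was APMA-activated (1 mM, 1 h, 37 °C), final 2.4 nM. Incubated 4 h at 25 °C with inhibitor at seven concentrations in Tris 50 mM pH 7.5/NaCl 150 mM/CaCl2 10 mM/Brij 35 0.05%/DMSO 1%. Cleavage of Mca-Lys-Pro-Leu-Gly-Leu-Dpa-Ala-Arg-NH2 was followed fluorimetrically (325/400 nm) every 15 s over 20 min, triplicate.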

[1] = target: Matrix metalloproteinase-9 (Homo sapiens, UniProt P14780); experiment: Inhibition of human recombinant MMP9
Matrix metalloproteinase-9, sequence (P14780 whole entry): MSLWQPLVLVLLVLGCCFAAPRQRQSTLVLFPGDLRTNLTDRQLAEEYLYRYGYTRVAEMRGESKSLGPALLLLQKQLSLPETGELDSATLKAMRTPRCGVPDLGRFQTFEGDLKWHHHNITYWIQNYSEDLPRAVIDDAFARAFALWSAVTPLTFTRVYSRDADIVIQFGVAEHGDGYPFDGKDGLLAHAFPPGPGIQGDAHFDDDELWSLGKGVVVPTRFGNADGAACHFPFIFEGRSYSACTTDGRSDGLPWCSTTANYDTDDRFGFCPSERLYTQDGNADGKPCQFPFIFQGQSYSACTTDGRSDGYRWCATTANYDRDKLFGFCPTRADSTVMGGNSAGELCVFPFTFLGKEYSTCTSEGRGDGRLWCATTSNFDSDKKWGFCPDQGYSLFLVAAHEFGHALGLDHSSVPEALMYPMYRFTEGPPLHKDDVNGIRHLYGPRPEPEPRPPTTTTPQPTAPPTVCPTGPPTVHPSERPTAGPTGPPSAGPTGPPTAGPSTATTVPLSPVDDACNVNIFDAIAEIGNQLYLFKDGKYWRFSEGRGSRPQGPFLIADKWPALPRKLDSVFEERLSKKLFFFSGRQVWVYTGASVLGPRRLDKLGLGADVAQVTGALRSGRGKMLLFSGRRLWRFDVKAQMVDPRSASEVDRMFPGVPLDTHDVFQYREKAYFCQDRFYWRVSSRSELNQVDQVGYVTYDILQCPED
Method in brief: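 Pro-MMP-9 activated with APMA 1 mM, 1 h, 37 °C, used at 2.7 nM final. Preincubated 4 h at 25 °C with seven inhibitor concentrations in Tris 50 mM pH 7.5, NaCl 150 mM, CaCl2 10 mM, Brij 35 0.05%, DMSO 1%. Hydrolysis of Mca-Lys-Pro-Leu-Gly-Leu-Dpa-Ala-Arg-NH2 monitored by fluorescence (325/400 nm) every 15 s for 20 min, triplicate.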

[2] = target: 72 kDa type IV collagenase (Homo sapiens, UniProt P08253); experiment: Inhibition of human recombinant MMP2
72 kDa type IV collagenase, sequence (P08253 whole entry): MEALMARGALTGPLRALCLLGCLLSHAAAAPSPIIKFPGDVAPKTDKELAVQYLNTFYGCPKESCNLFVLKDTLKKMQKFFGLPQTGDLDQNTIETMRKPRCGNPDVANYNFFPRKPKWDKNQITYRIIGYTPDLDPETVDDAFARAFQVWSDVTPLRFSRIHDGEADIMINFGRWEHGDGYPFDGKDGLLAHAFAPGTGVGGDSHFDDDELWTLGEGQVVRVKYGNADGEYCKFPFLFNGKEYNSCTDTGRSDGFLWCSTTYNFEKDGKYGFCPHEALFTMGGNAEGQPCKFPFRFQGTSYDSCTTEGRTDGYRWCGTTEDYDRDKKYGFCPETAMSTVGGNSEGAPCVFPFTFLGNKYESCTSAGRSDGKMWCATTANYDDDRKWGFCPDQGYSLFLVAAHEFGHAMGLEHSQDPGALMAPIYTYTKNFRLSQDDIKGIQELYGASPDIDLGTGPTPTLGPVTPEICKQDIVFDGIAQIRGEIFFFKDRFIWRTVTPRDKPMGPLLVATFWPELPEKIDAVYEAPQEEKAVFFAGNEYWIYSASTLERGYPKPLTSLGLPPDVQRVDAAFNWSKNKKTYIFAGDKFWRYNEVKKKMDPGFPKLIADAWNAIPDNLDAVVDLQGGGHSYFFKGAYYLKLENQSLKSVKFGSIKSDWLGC

Interstitial collagenase = target: T2, Interstitial collagenase (Homo sapiens, UniProt P03956); experiment: Inhibition of human recombinant MMP1
T2 sequence (P03956 whole entry): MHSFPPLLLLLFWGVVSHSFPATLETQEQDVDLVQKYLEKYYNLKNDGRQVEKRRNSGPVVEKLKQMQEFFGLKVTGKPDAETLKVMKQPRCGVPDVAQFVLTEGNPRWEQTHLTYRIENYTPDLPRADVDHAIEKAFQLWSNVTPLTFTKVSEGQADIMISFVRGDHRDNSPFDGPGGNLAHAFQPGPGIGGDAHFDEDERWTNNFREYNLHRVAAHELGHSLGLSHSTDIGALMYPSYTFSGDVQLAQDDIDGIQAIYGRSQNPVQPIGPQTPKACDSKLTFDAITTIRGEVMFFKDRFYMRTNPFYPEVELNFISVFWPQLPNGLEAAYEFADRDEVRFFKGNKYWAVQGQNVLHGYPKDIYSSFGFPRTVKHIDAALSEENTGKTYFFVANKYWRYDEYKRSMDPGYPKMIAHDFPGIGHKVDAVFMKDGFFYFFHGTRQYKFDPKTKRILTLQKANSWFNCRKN

Stromelysin-1 = Stromelysin-1 (Homo sapiens, UniProt P08254); experiment: Inhibition of human recombinant MMP3
Stromelysin-1, sequence (P08254 whole entry): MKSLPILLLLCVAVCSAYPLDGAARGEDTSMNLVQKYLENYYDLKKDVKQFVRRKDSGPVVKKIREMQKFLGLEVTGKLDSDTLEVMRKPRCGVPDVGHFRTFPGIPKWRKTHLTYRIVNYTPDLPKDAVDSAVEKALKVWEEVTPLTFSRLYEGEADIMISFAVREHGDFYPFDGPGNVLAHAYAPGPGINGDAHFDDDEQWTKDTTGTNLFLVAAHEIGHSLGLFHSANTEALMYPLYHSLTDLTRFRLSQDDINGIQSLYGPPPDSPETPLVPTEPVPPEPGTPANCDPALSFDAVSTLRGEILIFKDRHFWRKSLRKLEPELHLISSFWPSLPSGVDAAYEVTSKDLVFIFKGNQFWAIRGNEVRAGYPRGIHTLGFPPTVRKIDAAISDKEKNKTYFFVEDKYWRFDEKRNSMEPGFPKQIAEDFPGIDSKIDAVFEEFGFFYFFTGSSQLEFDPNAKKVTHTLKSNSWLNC

Neutrophil collagenase = Neutrophil collagenase (Homo sapiens, UniProt P22894); experiment: Inhibition of human recombinant MMP8
Neutrophil collagenase, sequence (P22894 whole entry): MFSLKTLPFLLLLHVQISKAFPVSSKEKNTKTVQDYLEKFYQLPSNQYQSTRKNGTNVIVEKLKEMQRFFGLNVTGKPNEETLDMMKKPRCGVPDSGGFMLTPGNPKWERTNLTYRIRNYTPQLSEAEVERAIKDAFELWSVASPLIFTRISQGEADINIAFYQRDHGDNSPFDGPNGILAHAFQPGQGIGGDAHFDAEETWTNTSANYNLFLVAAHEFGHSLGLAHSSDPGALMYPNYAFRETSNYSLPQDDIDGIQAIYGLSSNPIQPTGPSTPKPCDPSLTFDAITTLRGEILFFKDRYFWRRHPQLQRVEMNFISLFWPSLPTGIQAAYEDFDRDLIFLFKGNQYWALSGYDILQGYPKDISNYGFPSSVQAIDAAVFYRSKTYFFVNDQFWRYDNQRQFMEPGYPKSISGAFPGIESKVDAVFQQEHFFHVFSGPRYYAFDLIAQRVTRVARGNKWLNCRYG

IC50 (Matrilysin) | IC50 [1] | IC50 [2] | IC50 (Interstitial collagenase) | IC50 (Stromelysin-1) | IC50 (Neutrophil collagenase) | Structure (SMILES)
0.0083 µM | 0.00038 µM |  |  |  |  | CNC(=O)[C@H](Cc1ccccc1)NC(=O)[C@@H](CC(=O)NO)CC(C)C
> 300 µM | > 300 µM | > 300 µM |  |  |  | CNC(=O)[C@H](Cc1ccccc1)NC(=O)[C@@H](N)CC(C)C
> 300 µM | 200 µM | > 300 µM | > 300 µM | > 300 µM | 150 µM | CNC(=O)[C@H](Cc1ccccc1)NC(=O)[C@@H](CC(C)C)NC(=O)NO
4.1 µM | 0.15 µM |  |  |  |  | CNC(=O)[C@H](Cc1ccccc1)NC(=O)[C@H](CC(=O)NO)CC(C)C
> 300 µM | 20 µM | 60 µM | 270 µM | > 300 µM | 70 µM | CNC(=O)[C@H](Cc1ccccc1)NC(=O)[C@H](CC(C)C)NC(=O)NO
> 300 µM | > 300 µM | > 300 µM | > 300 µM | > 300 µM | > 300 µM | CNC(=O)[C@H](Cc1ccccc1)NC(=O)[C@H](N)CC(C)C
> 300 µM | > 300 µM | > 300 µM | > 300 µM | > 300 µM | > 300 µM | COC(=O)[C@H](Cc1ccccc1)NC(=O)[C@H](CC(C)C)NC(=O)OCc1ccccc1 (Cbz-Leu-Phe-OMe)
